Sampled rows, rich in hits. Any-hit rate of the full collection: about 4.8%.
T cruzi inh = T. cruzi replication inhibition | T. cruzi beta-gal in NIH3T3, luminescence, 90 h | inhibition, % (no concentration beside the values) | AID 1885 | hit rate 1.4% among 300,000;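 active means mean inhibition across valid replicates above about 55%, limit read from the data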;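 further: signal also drops with host cell toxicity which is not excluded here; 0% = plate median of DMSO wells and 100% = zero luminescence signal; higher percent means less beta-gal luminescence so fewer parasites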
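Assay system: NIH/3T3 fibroblasts plus reporter T. cruzi. Amount: NIH/3T3 cells, 5,000 per well. Buffer or medium: DMEM, 2% fetal bovine serum. Doses: compound pinned at 50 nL/well, DMSO. Schedule: ≥90 h infection period, 3 h prior cell attachment. Signal: luminescent β-galactosidase signal after 60 min lysis. Read-out: parasite load inhibition, %.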
Efflux pump mplx = blocks antifungal efflux pumps in multiplex yeast assay | S. cerevisiae Candida pump triplex, Nile Red efflux | inhibition, % at 10 µM | hit rate 0.44% among 330,000 | AID 485275;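 active means plate passing quality check with inhibition over a set limit, or well fluorescence over plate mean plus 4 SD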;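 further: Nile Red retained in pooled yeast measured as flow cytometry median fluorescence; 0% = buffer negative control and 100% = Enniatin B positive control; higher means more Nile Red kept so more efflux inhibition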
Beta apoptosis = blocks beta cell apoptosis; INS-1E cytokine-induced death, ATP luminescence, 48 h; percent of positive-control rescue, neutral wells zero; protection from apoptosis, % (test concentration not listed); hit rate 0.8% among 300,000; AID 435005;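 active means Every replicate reaches about 75%, or at least half do and their mean reaches it too, limit read from the data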;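 further: 0% = cytokine-treated negative control wells and 100% = positive control rescue; higher means more ATP so stronger rescue from cytokine killing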
SUMO Mot1 rescue = blocks SUMOylation pathway, rescuing yeast Mot1-301 growth; S. cerevisiae Mot1-301 growth rescue, ATP luminescence, 38.5C; percent above DMSO median, 100 means doubled; growth rescue, % at 18.8 µM; hit rate 1% among 320,000;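 active means every valid replicate shows activation above 250% relative to neutral control wells; inactive means the rest, any valid replicate at or below 250%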;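 further: OY570 slx delta 5 strain wells were the positive control but not used for scaling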
WT yeast gro inh = growth inhibition of WT yeast, mitochondrial fusion screen; hit rate 2.1% among 190,000; mitochondrial fusion phenotypic screen, WT strain; inhibition, % at 10 µM; AID 1362; in the data active means inhibition above about 58%; tested in S. cerevisiae
CSC inhib = blocks cancer stem cells | cancer stem cell-like cells viability, luminescence | inhibition, % at 7.5 µM | hit rate 1.1% among 300,000 | AID 2717; in the data active means inhibition above about 75%; tested in HMLE shEcad cells
Cmpd fluor yeast = counter-screen for efflux pump inhibitors: compound fluorescence; fluorescence ratio to DMSO, % at 10 µM; AID 588517; hit rate 4% among 1,700; shares compounds with Efflux pump mplx; S. cerevisiae AD/pABC3, flow cytometry;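 active means fluorescence ratio to DMSO above its plate's cutoff, the plate mean ratio plus 5 SD, cut at about 210% in these data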;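 further: unstained yeast with no Nile Red so the signal is compound autofluorescence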
Mdr1 pump inh = Candida Mdr1 efflux pump inhibition. shares compounds with Efflux pump mplx. S. cerevisiae AD/CaMDR1, Nile Red efflux, flow cytometry. inhibition, % at 10 µM. hit rate 1% among 1,700; in the data active means inhibition above about 26%;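 further: 0% = DMSO vehicle and 100% = reference inhibitor; higher means more Nile Red retained so more efflux inhibition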
CaCdr2 efflux inh = Candida Cdr2 efflux pump inhibition. shares compounds with Efflux pump mplx. S. cerevisiae AD/CaCDR2, Nile Red retention, flow cytometry. Nile Red retention ratio vs DMSO, % at 10 µM. hit rate 4% among 1,700. AID 588520; in the data active means Nile Red retention ratio vs DMSO above about 190%;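 further: higher ratio means more blocking of Cdr2 efflux of the dye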
Cdr1 pump inh = inhibitors of Candida albicans Cdr1 efflux pump; shares compounds with Efflux pump mplx; S. cerevisiae AD/CaCDR1, Nile Red efflux, flow cytometry; inhibition, % at 10 µM; hit rate 1% among 1,700; AID 588522;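 active means inhibition above the screen-wide mean plus twice its standard deviation, cut at about 32% in these data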
* marks the source's active call; other numbers are inactive results; . = no result shown.

SMILES	T cruzi inh	Efflux pump mplx	Beta apoptosis	SUMO Mot1 rescue	WT yeast gro inh	CSC inhib	Cmpd fluor yeast	Mdr1 pump inh	CaCdr2 efflux inh	Cdr1 pump inh
CCOc1ccc(/C=C2\SC(N3CCc4ccccc4C3)=NC2=O)cc1	10	0	-9	7	36	38	.	.	.	.
CCn1ncc(/C=N/NC(=O)c2cc(Cl)ccc2OC)c1C	-8	0	-3	-2	-3	-14	.	.	.	.
O=C(O)Cc1c(C(=O)O)[nH]c2ccc(C(=O)O)cc12	-9	0	-6	144	.	-9	.	.	.	.
CCc1ccc(N2C(=O)CC(Cn3nc(C)cc3C)C2=O)cc1 (stereo not given)	-10	0	0	258	.	-16	.	.	.	.
CCc1cccc(C)c1NC(=O)C1C2CCC(O2)C1C(=O)O (stereo not given)	-7	0	-5	0	-10	19	.	.	.	.
COC(=O)[C@H](CCSC)NC(=O)NCc1ccccn1	-15	0.8*	-3	-16	-9	11	105	0	112	0
COc1cc(C)nc(NS(=O)(=O)c2ccc(C)cc2)n1	-9	0	-8	8	-11	-7	.	.	.	.
O=C(CC1Sc2ccccc2NC1=O)Nc1ccccc1[N+](=O)[O-] (stereo not given)	4	18*	-8	-8	6	10	100	0	94	0
O=C(CSc1nc2ccccc2c(=O)n1-c1ccc(F)cc1F)Nc1ccc(N2CCOCC2)cc1	4	19*	6	-1	-25	3	104	0	123	0
Cc1ccccc1CSc1nc2c(c(=O)[nH]1)CCC2	-5	5.9*	-4	19	2	-14	109	0	104	0
CCOc1cc(/C=C2\SC(=Nc3ccccc3)N(c3ccccc3)C2=O)ccc1OCC(=O)O	10	6.4*	7	-2	14	-1	99	0	89	0
COc1ccc(NC(=O)CSc2nnc(Cc3cccn3C)n2-c2ccc(C)cc2)cc1OC	-10	6.7*	-3	6	-17	-10	99	0	112	0
COCC(=O)N1CCC(Oc2ccc(C(=O)NCc3cc(C)n(C)n3)cc2)CC1	-7	1	-6	107	.	7	.	.	.	.
c1cc2ccc3ccc(CN4CCOCC4)c4ccc(c1)c2c34	3	1.1*	6	53	4	20	106	0	101	0
Cc1ccc2nc(C(Cl)(Cl)Cl)nc(N/N=C/c3ccncc3)c2c1	-3	0.4*	4	-5	8	-9	105	0	102	0
Cc1ccc(C(=O)N/C(=C\c2cccs2)C(=O)NCC2CCCO2)cc1C (stereo not given)	2	0	1	0	-6	-11	.	.	.	.
COc1ccc(CNCc2cccc3ccccc23)cc1	7	0	.	20	.	.	.	.	.	.
CC(NC(=O)c1ccc(CS(C)(=O)=O)cc1)c1cccc2ccccc12 (stereo not given)	4	0	-1	-3	.	.	.	.	.	.
CCC(C)(C)NC(=O)C(c1ccccc1F)N(C(=O)c1ccn[nH]1)c1ccccc1 (stereo not given)	4	0.4*	2	-18	-1	12	93	0	108	0
CN1CCN(C(=O)c2ccccc2-c2ccccc2C(=O)O)CC1	-21	6.7*	-8	4	15	-12	102	0	78	0
S=C(Nc1cccc(Cl)c1Cl)Nn1cnnc1	-8	0	-5	74	-5	-5	.	.	.	.
CCOc1ccc(-c2c(C(=O)N/N=C(\C)c3ccccc3OC)nnn2-c2nonc2N)cc1	15	0	1	-6	.	8	98	0	92	0
Cc1cc(C)n2c(SCC(=O)N(C)C3CCS(=O)(=O)C3)nnc2n1 (stereo not given)	9	0.6*	-5	-7	-10	.	110	0	109	0
CCn1c(SCC(=O)N/N=C/C(C)=C/c2ccco2)nnc1-c1ccccc1	-13	0.8*	-4	-7	-5	5	117	0	110	0
CCN1CCN(C(CNS(=O)(=O)c2ccc(Cl)cc2)c2cccnc2)CC1 (stereo not given)	26	0	3	3	.	-2	.	.	.	.
SMILES	T cruzi inh	Efflux pump mplx	Beta apoptosis	SUMO Mot1 rescue	WT yeast gro inh	CSC inhib	Cmpd fluor yeast	Mdr1 pump inh	CaCdr2 efflux inh	Cdr1 pump inh
CC(C)CNC(=O)c1ccc(COc2ccc(Cl)cc2Cl)o1	24	0	0	7	5	2	.	.	.	.
Cc1cccc(NS(=O)(=O)c2ccc(C3CCCCC3)cc2)n1	11	8.2*	4	3	42	-7	99	0	103	0
CN(CCc1ccccn1)C(=O)c1ccc(OC(F)(F)F)cc1	-5	0.8*	-8	-18	4	0	98	0	107	0
CC(C)c1ccc(/C=C(/C#N)c2nnc(NC(=O)c3ccccc3)s2)cc1	5	1	6	506	2	29	.	.	.	.
O=S(=O)(/N=C(/Nc1cccc2ccccc12)c1ccccc1)c1ccc(F)cc1	17	0	3	-2	.	-4	.	.	.	.
Cc1cc(=O)n2[nH]c(-c3cccnc3)nc2n1	3	0	5	8	.	.	.	.	.	.
CCN(C(=O)COC(=O)c1cc(S(=O)(=O)N2CCOCC2)c(Cl)cc1Cl)C1CCS(=O)(=O)C1 (stereo not given)	-4	0.9*	-4	-3	5	-7	108	0	87	0
O=C(Nc1cc(C(F)(F)F)ccc1N1CCCCC1)c1ccco1	-1	0	-1	-2	2	-5	.	.	.	.
CC(C)(C)n1nnnc1C(c1cccs1)N1CCN(c2ccccc2)CC1 (stereo not given)	-7	0	.	48	27	0	.	.	.	.
CS(=O)(=O)N(CC(=O)Nc1ccc(S(=O)(=O)N2CCOCC2)cc1)c1cccc(F)c1	-4	0	-1	-3	-2	16	.	.	.	.
COc1ccc(N(C(=O)c2ccccc2)S(=O)(=O)c2cccs2)cc1	13	0	6	164	25	39	.	.	.	.
CC(=O)Nc1ccc(C(=O)N/N=C/c2ccc(F)cc2)cc1	2	0.6*	-4	16	-6	19	95	0	103	0
O=C(Cc1ccc(Cl)cc1Cl)Nc1ccc(OC(F)F)c(Cl)c1	36	0	-3	18	21	20	.	.	.	.

Compound activity from PubChem BioAssay.
